The list is not random: actives were taken first. Their share in the collection is about 6.7%.
CHOP inhibitor: CHOP inhibition in unfolded protein response; CHO-K1 CHOP-promoter luciferase, tunicamycin-induced, 15-18 h; inhibition, % at 10 µM; 220,000 compounds, 3.8% hits;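 active = compounds that reduced the stress-induced luciferase reporter signal by more than about 70% of percent inhibition, limit read from the data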
Beta apoptosis: beta cell apoptosis inhibition; INS-1E cytokine-induced death, ATP luminescence, 48 h; percent of positive-control rescue, neutral wells zero; 300,000 compounds, 0.8% hits; protection from apoptosis, % (test concentration not listed); AID 435005;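 active = Every replicate reaches about 75%, or at least half do and their mean reaches it too, limit read from the data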;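 also: higher means more ATP so stronger rescue from cytokine killing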
T cruzi repl: blocks replication of Trypanosoma cruzi. 300,000 compounds, 1.4% hits. inhibition, % (test concentration not listed). T. cruzi beta-gal in NIH3T3, luminescence, 90 h;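 active = mean inhibition across valid replicates above about 55%, limit read from the data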;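 also: signal also drops with host cell toxicity which is not excluded here; higher percent means less beta-gal luminescence so fewer parasites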
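Material: NIH/3T3 host cells with β-galactosidase reporter T. cruzi; Input: 5,000 host fibroblasts per well; Medium: DMEM, 2% fetal bovine serum; Compound: 50 nL DMSO compound solution per well; Schedule: 3 h host attachment, then at least 90 h co-culture; Detection: luminescent β-galactosidase signal after 60 min lysis.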
PREPL inh: inhibitors of human prolyl oligopeptidase-like enzyme PREPL; recombinant PREPL, fluorescence polarization activity-based probe; Q4J6C6; inhibition, % at 5.96 µM; AID 2751; 320,000 compounds, 0.68% hits; in the data active = inhibition above about 43%
Target sequence (Q4J6C6 whole entry, looked up): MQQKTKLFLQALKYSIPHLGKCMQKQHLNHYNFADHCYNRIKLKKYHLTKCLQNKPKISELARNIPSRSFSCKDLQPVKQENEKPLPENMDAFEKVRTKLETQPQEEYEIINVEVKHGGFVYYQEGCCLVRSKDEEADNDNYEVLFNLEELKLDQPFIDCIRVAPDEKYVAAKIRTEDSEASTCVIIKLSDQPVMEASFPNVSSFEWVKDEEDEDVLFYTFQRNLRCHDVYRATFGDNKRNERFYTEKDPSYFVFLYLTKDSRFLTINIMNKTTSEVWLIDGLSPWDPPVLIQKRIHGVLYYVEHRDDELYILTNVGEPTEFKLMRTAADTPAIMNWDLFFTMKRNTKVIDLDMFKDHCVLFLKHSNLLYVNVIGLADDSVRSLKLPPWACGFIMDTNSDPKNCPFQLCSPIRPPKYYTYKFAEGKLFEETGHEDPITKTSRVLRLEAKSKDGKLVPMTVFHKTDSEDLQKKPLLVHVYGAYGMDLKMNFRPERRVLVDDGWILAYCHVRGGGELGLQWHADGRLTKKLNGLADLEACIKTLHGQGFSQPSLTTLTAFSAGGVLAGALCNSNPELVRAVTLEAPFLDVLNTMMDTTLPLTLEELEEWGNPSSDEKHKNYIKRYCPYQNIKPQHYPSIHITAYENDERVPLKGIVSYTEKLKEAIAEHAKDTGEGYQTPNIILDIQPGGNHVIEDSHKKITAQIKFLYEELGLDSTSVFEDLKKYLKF
CSC inhib: blocks cancer stem cells; cancer stem cell-like cells viability, luminescence; inhibition, % at 7.5 µM; 300,000 compounds, 1.1% hits; AID 2717; in the data active = inhibition above about 75%; tested in HMLE shEcad cells
GRIN3A LBD mod: modulates the human NR3A ligand-binding domain; NR3A LBD differential scanning fluorimetry, Tm shift; 0% = protein alone, 100% = glycine-bound protein; Tm shift relative to glycine control, % at 25 µM; 340,000 compounds, 2.5% hits; AID 1259313;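 active = melting temperature shift of at least 10% of the positive control shift, at one fixed dose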
Large screens that a line does not name were inactive.

COc1ccc(C(c2c[nH]c3ccccc23)c2c[nH]c3ccccc23)cc1O	CHOP inhibitor 75, CSC inhib 119 (no result: GRIN3A LBD mod)
COc1ccc2[nH]cc(CCNC(=S)NCCc3ccccc3)c2c1	GRIN3A LBD mod 26.1
Cc1ccc(OCCSc2nc(NC(C)C)nc(NC(C)C)n2)cc1	CSC inhib 89.6, GRIN3A LBD mod 23.1
CC(=O)Nc1ccccc1C(=O)C(=O)Nc1ccc(F)c(Cl)c1	none (no result: CHOP inhibitor)
Cc1cc[n+](CC(=O)c2ccc3c(c2)OCCO3)cc1	none
CNC(=S)NC12CC3CC(CC(C3)C1)C2	none (no result: CSC inhib)
COc1ccc(NC(=S)Nc2ccc3snnc3c2)cc1	GRIN3A LBD mod 28
Cc1c(C(=O)N(Cc2ccccc2)Cc2cccs2)cnn1-c1ccc(Cl)cc1	CSC inhib 79.7 (no result: Beta apoptosis)
O=C(CCN1C(=O)/C(=C/c2cccs2)SC1=S)Nc1ccc(O)cc1	GRIN3A LBD mod 22 (no result: CHOP inhibitor, Beta apoptosis)
COc1cc(C(=O)COC(=O)c2cc([N+](=O)[O-])ccc2N2CCOCC2)ccc1OC(F)F	none (no result: CHOP inhibitor)
Cn1c(SCCC#N)nnc1-c1ccc(F)cc1	none (no result: GRIN3A LBD mod)
Nc1ccccc1-c1nc2ccccc2[nH]c1=O	none (no result: CHOP inhibitor, PREPL inh)
Cc1oc2cc3oc(=O)c(CCC(=O)N4C[C@H]5C[C@@H](C4)c4cccc(=O)n4C5)c(C)c3cc2c1C	none (no result: CHOP inhibitor)
COc1ccc(NC(=O)CCc2nnc3ccc(NCc4ccco4)nn23)cc1OC	none (no result: CHOP inhibitor, Beta apoptosis)
CCOC(=O)c1c(NC(=O)C2COc3ccccc3O2)sc2c1CCN(Cc1ccccc1)C2 (configuration not stated)	none
O=[N+]([O-])c1ccc(N/N=C/c2ccc(OCc3cccc4ccccc34)cc2)nc1	GRIN3A LBD mod 28
O=C1CC[C@H](O)CCN1CCSc1ccc(Br)cc1	none (no result: CHOP inhibitor, T cruzi repl)
CC(C)(C)N(NC(=O)OCc1ccccc1)C(=O)c1ccccc1Cl	none
CC1CCCCN1C(=O)/C(=C\c1ccccc1)c1ccccc1 (configuration not stated)	CHOP inhibitor 88 (no result: CSC inhib)
O=[N+]([O-])c1ccc(/C=N/NC(=S)Nc2ccc(Cl)cc2Cl)s1	T cruzi repl 56.1, CSC inhib 123.7, GRIN3A LBD mod 10.7
CCN(Cc1nc2cc(Cl)ccc2c(=O)[nH]1)C(=O)CN1C(=O)NC2(CCCCC2C)C1=O (configuration not stated)	none (no result: CHOP inhibitor, Beta apoptosis, T cruzi repl, PREPL inh, CSC inhib)
CCc1c(C(=O)N/N=C/c2cccs2)nnn1-c1nonc1N	GRIN3A LBD mod 22 (no result: CHOP inhibitor)
COc1ccc(NC(=O)c2ccc3c(c2)NC(=O)CS3)cc1S(=O)(=O)Nc1ccc(Br)cc1	CSC inhib 80
CCn1c(-c2ccc(N(C)C)cc2)nc2ccccc21	Beta apoptosis 112.8, T cruzi repl 58.4 (no result: CHOP inhibitor)
CC(=O)Nc1ccc(S(=O)(=O)NC2=C(N3CCN(C)CC3)C(=O)c3ccccc3C2=O)cc1	Beta apoptosis 99 (no result: CHOP inhibitor)
COc1ccc(Nc2nc(-c3ccc(OC)cc3)c(CCC(=O)O)s2)cc1	none
COCC(=O)OCC(=O)N1N=C(c2ccc(Cl)cc2)CC1c1ccco1 (configuration not stated)	none
Cc1ccc(C)c(OCCn2cc(C(=O)O)c3ccccc32)c1	none
COc1ccc(-c2csc3nc(C(C)C)oc(=O)c23)cc1OC	none (no result: Beta apoptosis)
O=C(Cn1ccc(NC(=O)OCc2ccccc2)nc1=O)NCCCn1ccnc1	none (no result: CHOP inhibitor, T cruzi repl)
Cc1cc(Br)ccc1OCCN1CCCC1	T cruzi repl 73.0 (no result: CHOP inhibitor)
CC(C)(C)[C@H]1COC(=O)CCCC/C=C\C[C@H](CC(=O)NCCO)C(=O)N1	none (no result: CHOP inhibitor, T cruzi repl, CSC inhib)
C=CCn1c(Cc2nc3ccc(Cl)cc3[nH]2)n[nH]c1=S	CHOP inhibitor 81.5 (no result: Beta apoptosis)
O=C(OCc1nnc(-c2cccs2)o1)C1=NN(c2ccccc2)C(=O)CC1	none (no result: CHOP inhibitor, T cruzi repl)
Cc1ccc(OCC(=O)N2N=C(c3ccc(Cl)cc3)CC2c2ccco2)c([N+](=O)[O-])n1 (configuration not stated)	none
COc1ccc(-c2nc3scc(-c4ccc(OC)c(OC)c4)c3c(=O)o2)cc1	CHOP inhibitor 92.2
O=C(C[n+]1cc(-c2ccc(Cl)c(Cl)c2)n2c1CCC2)N1c2ccccc2Sc2ccccc21	T cruzi repl 54.5
O=C(NNc1nc2ccccc2s1)Nc1ccc(F)cc1	none
CCNC(=S)N1CCC(n2cnc3ccccc32)CC1	none
Cc1ccc(NC(=O)Cn2cnc(C(=O)Nc3ccc(C)c(C)c3)n2)cc1C	none (no result: CHOP inhibitor, Beta apoptosis, T cruzi repl, PREPL inh, CSC inhib)
O=C(Nc1c(C(=O)O)[nH]c2ccc(F)cc12)c1cccc(C(F)(F)F)c1	GRIN3A LBD mod 12.5
N#CC(C(=S)Nc1ccccc1)c1nc2ccccc2[nH]1 (configuration not stated)	GRIN3A LBD mod 31
Cc1cc(C(F)(F)F)c(C#N)c(SCC(=O)Nc2nc3ccccc3s2)n1	GRIN3A LBD mod 12
COc1ccc(C(c2nnnn2C(C)(C)C)N2CCN(c3nc4ccccc4s3)CC2)cc1 (configuration not stated)	GRIN3A LBD mod 13 (no result: Beta apoptosis, PREPL inh, CSC inhib)
O=C(NNC(=S)NC1CCCCC1)c1sc2ccccc2c1Cl	none
CCCCn1c(N)c(N(CCOC)C(=O)c2cccc(S(=O)(=O)N(C)c3ccc(C)cc3)c2)c(=O)[nH]c1=O	none (no result: CHOP inhibitor)
COc1ccccc1Nc1nc(-c2ccccc2O)nc2ccccc12	none (no result: Beta apoptosis)
O=C(c1cc2n(n1)C(C(F)(F)F)CC(c1ccco1)N2)N1CCc2ccccc2C1 (configuration not stated)	CHOP inhibitor 83
Cc1cc(OC(=O)c2cc(F)c(F)cc2Cl)nc(C)n1	none
COc1cc(/C=N/NC(=O)c2cccc([N+](=O)[O-])c2)ccc1OCc1ccc(C)cc1	GRIN3A LBD mod 17 (no result: Beta apoptosis)
CC(=O)Nc1ccc(Nc2ccc([N+](=O)[O-])cn2)cc1	GRIN3A LBD mod 11 (no result: CHOP inhibitor)
O=C(Nc1ccccc1)c1ccccc1O	none
Cc1nn(C)cc1S(=O)(=O)Nc1cccc(Cl)c1	none (no result: CHOP inhibitor)
Cc1cc(S(=O)(=O)NC[C@H]2O[C@@H](n3cnc4c(N)ncnc43)[C@H](O)[C@@H]2O)c(C)s1	none (no result: CHOP inhibitor, T cruzi repl, CSC inhib)
CC(c1ccccc1)N(CCC(c1ccccc1)C1CCOC(C)(C)C1)C(=O)c1ccco1 (configuration not stated)	CHOP inhibitor 79.8
CCN(CC)CCNC(=O)c1ccc(NC(=O)/C=C/c2ccc3ccccc3n2)cc1	none (no result: CHOP inhibitor, PREPL inh)
CCCCCCCOC(=O)C[N+](C)(C)CCOC1CC2CCC1(C)C2(C)C (configuration not stated)	CHOP inhibitor 93, T cruzi repl 62 (no result: Beta apoptosis, PREPL inh, CSC inhib)
Nc1nonc1-n1nnc(C(=O)N/N=C/c2cccs2)c1CSc1ccccc1	GRIN3A LBD mod 37 (no result: CHOP inhibitor)
